Calls of active or inactive are those of the source. The calls are words filed in the database; no cut-off is given here.
Experiments:
EL4 [1] = assay: Inhibition of lymphocyte-mediated cytolysis at a concentration of 100 uM in [51Cr]- labelled EL4 leukemia cells; format: functional; details: Mus musculus
Rattus norvegicus [2] = assay: Dose required to produce an acute inflammatory response of the algal poly saccharide carrageenan into the pleural cavity of rat; IA is Inactive at 9 mg/kg; format: functional, organism-based; design: dose 9 mg/kg
Mus musculus = organism: Mus musculus; assay: Compound was tested for inhibition of mouse connective tissue cell (L) growth at a concentration of 100 uM; format: functional; details: for inhibition at 100 µM: Mus musculus
In short: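 D-98 (human sternal marrow) and L (mouse connective tissue) cells were cultured with compound at 100 µM, and growth inhibition was reported as %. Procedure per earlier publication.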

D98 (Homo sapiens) = assay: Compound was tested for inhibition of human sternal marrow cell (D98) growth at a concentration of 100 uM
Rattus norvegicus [3] = organism: Rattus norvegicus; assay: Dose required to produce an acute inflammatory response of the algal poly saccharide carrageenan into the pleural cavity of rat.; format: functional
Rattus norvegicus [4] = assay: Dose required to produce an acute inflammatory response of the algal poly saccharide carrageenan into the pleural cavity of rat; IA is Inactive at 6 mg/kg; format: functional, organism-based; design: dose 6 mg/kg
EL4 [5] = assay: Compound was tested for inhibition of lymphocyte-mediated cytolysis at a concentration of 50 uM in [51Cr]- labeled EL4 leukemia cells; format: functional; details: Mus musculus
EL4 [6] = assay: Compound was tested for inhibition of lymphocyte-mediated cytolysis at a concentration of 26 uM in [51Cr]- labeled EL4 leukemia cells; format: functional; details: Mus musculus

SMILES | inhibition at 100 µM (EL4 [1]) [%] | ED50 (Rattus norvegicus [2]) | inhibition at 100 µM (Mus musculus) [%] | inhibition (D98 (Homo sapiens)) [%] | ED50 (Rattus norvegicus [3]) [mg/kg] | ED50 (Rattus norvegicus [4]) | Inhibition (Mus musculus) [%] | inhibition at 50 µM (EL4 [5]) [%] | inhibition at 26 µM (EL4 [6]) [%]
[N-]=[N+]=Nc1nccc2c1ncn2[C@H]1C[C@H](O)[C@@H](CO)O1 | 13 | inactive | 12 | 4 | – | – | – | – | –
CSc1[nH]ccc2ncnc1-2 | < 5 | – | 11 | 4 | 9 | – | – | – | –
CCCCCCNc1nccc2c1ncn2C1O[C@H](CO)[C@@H](O)[C@H]1O (some centres not stated) | 14 | – | 41 | 8 | – | inactive | – | – | –
OC[C@H]1O[C@@H](n2cnc3c(SCc4ccccc4)nccc32)C[C@@H]1O | 11 | inactive | 19 | 18 | – | – | – | – | –
OCCNc1[nH]ccc2ncnc1-2 | < 5 | – | 16 | 3 | > 9 | – | – | – | –
[O-][n+]1ccc2c(c1)ncn2[C@H]1C[C@H](O)[C@@H](CO)O1 | < 5 | inactive | 13 | 0 | – | – | – | – | –
[N-]=[N+]=Nc1nccc2c1ncn2C1O[C@H](CO)[C@@H](O)[C@H]1O (some centres not stated) | < 5 | – | 8 | 4 | > 9 | – | – | – | –
[N-]=[N+]=Nc1nccc2ncn([C@H]3C[C@H](O)[C@@H](CO)O3)c12 | < 5 | – | 2 | 14 | > 9 | – | – | – | –
OC[C@H]1O[C@@H](n2cnc3cnccc32)[C@H](O)[C@@H]1O (stereo in doubt; 16) [listing 1 of 2 here] | < 5 | – | – | – | – | – | 8 | – | –
CSc1nccc2c1ncn2C1O[C@H](CO)[C@@H](O)[C@H]1O (some centres not stated) | < 5 | inactive | 40 | 24 | – | – | – | – | –
OC[C@H]1O[C@@H](n2cnc3cnccc32)C[C@@H]1O | < 5 | – | 0 | 6 | > 9 | – | – | – | –
OC[C@H]1O[C@@H](n2cnc3cnccc32)[C@H](O)[C@@H]1O (stereo in doubt; 16) [listing 2 of 2 here] | – | inactive | – | 13 | – | – | – | – | –
CN(C)c1[nH]ccc2ncnc1-2 | 25 | – | 21 | 8 | 9 | – | – | – | –
Sc1[nH]ccc2ncnc1-2 | < 5 | – | 38 | 26 | 8 | – | – | – | –
c1ccc(Nc2[nH]ccc3ncnc2-3)cc1 | 26 | inactive | 34 | 12 | – | – | – | – | –
OC[C@H]1OC(n2cnc3c(NCc4ccccc4)nccc32)[C@H](O)[C@@H]1O (some centres not stated) | 5 | – | 38 | 32 | > 9 | – | – | – | –
OC[C@H]1O[C@@H](n2cnc3cnccc32)[C@H](O)[C@@H]1O (stereo in doubt; 17) [listing 1 of 2 here] | – | – | – | – | – | – | 3 | – | –
CNc1nccc2c1ncn2C1O[C@H](CO)[C@@H](O)[C@H]1O (some centres not stated) | 11 | – | 21 | 8 | – | inactive | – | – | –
OC[C@H]1OC(n2cnc3c(Cl)nccc32)[C@H](O)[C@@H]1O (some centres not stated) | < 5 | inactive | 27 | 76 | – | – | – | – | –
C[C@H]1OC(n2cnc3c(N)nccc32)[C@H](O)[C@@H]1O (some centres not stated) | 32 | inactive | 4 | 18 | – | – | – | – | –
c1cc2[nH]cnc2cn1 | < 5 | – | 12 | 0 | > 9 | – | – | – | –
c1ccc(CNc2[nH]ccc3ncnc2-3)cc1 | 57 | – | 68 | 75 | 9 | – | – | – | –
CCCCCCNc1[nH]ccc2ncnc1-2 | 100 | – | 82 | 53 | > 9 | – | – | 45 | 0

SMILES | inhibition at 100 µM (EL4 [1]) [%] | ED50 (Rattus norvegicus [2]) | inhibition at 100 µM (Mus musculus) [%] | inhibition (D98 (Homo sapiens)) [%] | ED50 (Rattus norvegicus [3]) [mg/kg] | ED50 (Rattus norvegicus [4]) | Inhibition (Mus musculus) [%] | inhibition at 50 µM (EL4 [5]) [%] | inhibition at 26 µM (EL4 [6]) [%]
[O-][n+]1ccc2c(c1)ncn2C1O[C@H](CO)[C@@H](O)[C@H]1O (some centres not stated) | < 5 | inactive | 3 | 5 | – | – | – | – | –
CNc1[nH]ccc2ncnc1-2 | < 5 | – | 6 | 18 | – | inactive | – | – | –
OC[C@H]1OC(n2cnc3c(S)nccc32)[C@H](O)[C@@H]1O (some centres not stated) | < 5 | – | 3 | 6 | 9 | – | – | – | –
CN(C)c1nccc2c1ncn2C1O[C@H](CO)[C@@H](O)[C@H]1O (some centres not stated) | 10 | – | 14 | 0 | > 9 | – | – | – | –
Nc1nccc2c1ncn2[C@@H]1O[C@H](CO)[C@@H](O)[C@H]1O | 80 | – | 49 | 56 | 3 | – | – | – | –
OCCNc1nccc2c1ncn2C1O[C@H](CO)[C@@H](O)[C@H]1O (some centres not stated) | 6 | – | 3 | 0 | – | inactive | – | – | –
[N-]=[N+]=Nc1[nH]ccc2ncnc1-2 | < 5 | inactive | 20 | 20 | – | – | – | – | –
CC1OC(n2cnc3c(N)nccc32)CC1O (configuration not stated) | 25 | inactive | 12 | 3 | – | – | – | – | –
Nc1nccc2c1ncn2[C@H]1C[C@H](O)[C@@H](CO)O1 | 89 | – | 0 | 18 | 10 | – | – | – | –
OC[C@H]1O[C@@H](n2cnc3cnccc32)[C@H](O)[C@@H]1O (stereo in doubt; 17) [listing 2 of 2 here] | – | inactive | – | 1 | – | – | – | – | –
OC[C@H]1O[C@@H](n2cnc3c(S)nccc32)C[C@@H]1O | < 5 | inactive | 8 | 10 | – | – | – | – | –
CCNc1nccc2c1ncn2C1O[C@H](CO)[C@@H](O)[C@H]1O (some centres not stated) | 8 | – | 20 | 4 | – | inactive | – | – | –
OC[C@H]1OC(n2cnc3c(SCc4ccccc4)nccc32)[C@H](O)[C@@H]1O (some centres not stated) | 30 | – | 43 | 30 | 9 | – | – | – | –
[O-][n+]1ccc2[nH]cnc2c1 | 5 | – | 1 | 3 | > 9 | – | – | – | –
OC[C@H]1OC(n2cnc3c(Nc4ccccc4)nccc32)[C@H](O)[C@@H]1O (some centres not stated) | 10 | – | 18 | 4 | > 9 | – | – | – | –
Nc1[nH]ccc2ncnc1-2 | < 5 | – | 24 | 60 | 8 | – | – | – | –
c1ccc(CSc2[nH]ccc3ncnc2-3)cc1 | 20 | – | 54 | 26 | > 9 | – | – | – | –
CCNc1[nH]ccc2ncnc1-2 | < 5 | – | 11 | 3 | – | inactive | – | – | –
CSc1nccc2c1ncn2[C@H]1C[C@H](O)[C@@H](CO)O1 | < 5 | – | 30 | 36 | > 9 | – | – | – | –
CN(C)c1nccc2c1ncn2[C@H]1C[C@H](O)[C@@H](CO)O1 | < 5 | – | 6 | 0 | > 9 | – | – | – | –
OC[C@H]1O[C@@H](n2cnc3c(Cl)nccc32)C[C@@H]1O | < 5 | inactive | 25 | 5 | – | – | – | – | –
OC[C@H]1O[C@@H](n2cnc3c(NCc4ccccc4)nccc32)C[C@@H]1O | 8 | – | 37 | 18 | > 9 | – | – | – | –
Clc1[nH]ccc2ncnc1-2 | < 5 | – | 29 | 6 | > 9 | – | – | – | –

— ChEMBL document CHEMBL1123202, “Imidazo[4,5-c]pyridines (3-deazapurines) and their nucleosides as immunosuppressive and antiinflammatory agents” (1986)
